Experiments:
[1] = Biodistribution in gall bladder of C57BL/6 mouse bearing mouse B16-F0 cells at 0.74 to 0.92 MBq, iv after 3 hrs; assay type: ADME, organism-based; settings: in vivo
Summary of the method: (§1)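 Male C57BL6 mice with s.c. left-flank B16-F0 melanoma (5 × 10⁵ cells in PBS). Two mice per time point frozen in liquid nitrogen after CO₂ sacrifice. Eight 40 µm whole-body cryosections per mouse read by multiwire proportional counter. cpm/mm² converted to kBq/g and expressed as %ID/g.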

[2] = Biodistribution in gall bladder of C57BL/6 mouse bearing mouse B16-F0 cells at 0.74 to 0.92 MBq, iv after 6 hrs; assay type: ADME, organism-based; settings: in vivo; summary of the method: as §1
[3] = Partition coefficient, log P in phosphate buffer solution at pH 7.4; assay type: physicochemical
Summary of the method: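 Shake-flask partition: 50 µM [¹²⁵I]-labelled compound in phosphate buffer pH 7.4 was mixed with 2 mL n-octanol. Each phase was γ-counted, P was taken as the octanol/buffer activity ratio, and log P was reported.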

[4] = Drug excretion in mouse B16-F0 cells bearing C57BL/6 mouse urine at 0.74 to 0.92 MBq, iv after 72 hrs; assay type: ADME, organism-based; settings: in vivo
Summary of the method: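 Urine was collected from two B16-F0 tumour-bearing C57BL6 mice for up to 72 h after iv tail-vein injection of the [¹²⁵I]-labelled compound (0.1 µmol). Samples were counted to give cumulative urinary excretion as %ID.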

[5] = Biodistribution in tumor of C57BL/6 mouse bearing mouse B16-F0 cells at 0.74 to 0.92 MBq, iv after 1 hr; assay type: ADME, organism-based, Neoplasm; settings: in vivo
Summary of the method: (§2)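 [¹²⁵I]-labelled compound given iv by tail vein (0.1 µmol per mouse) to male C57BL6 mice bearing s.c. B16-F0 flank tumours (5 × 10⁵ cells in PBS). Two mice per time point were killed by CO₂, frozen in liquid nitrogen and cut into 40 µm cryosections, eight slices per mouse. Slice radioactivity was read on a multiwire proportional counter, converted to kBq/g and reported as %ID/g.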

[6] = Biodistribution in tumor of C57BL/6 mouse bearing mouse B16-F0 cells at 0.74 to 0.92 MBq, iv after 3 hrs; assay type: ADME, organism-based, Neoplasm; settings: in vivo; summary of the method: as §2
[7] = Biodistribution in tumor of C57BL/6 mouse bearing mouse B16-F0 cells at 0.74 to 0.92 MBq, iv after 6 hrs; assay type: ADME, organism-based, Neoplasm; settings: in vivo; summary of the method: as §2
[8] = Biodistribution in tumor of C57BL/6 mouse bearing mouse B16-F0 cells at 0.74 to 0.92 MBq, iv after 24 hrs; assay type: ADME, organism-based, Neoplasm; settings: in vivo; summary of the method: as §2
[9] = Biodistribution in tumor of C57BL/6 mouse bearing mouse B16-F0 cells at 0.74 to 0.92 MBq, iv after 72 hrs; assay type: ADME, organism-based, Neoplasm; settings: in vivo; summary of the method: as §2
[10] = Ratio of drug level in tumor to liver of C57BL/6 mouse bearing mouse B16-F0 cells at 0.74 to 0.92 MBq, iv after 1 hr; assay type: ADME, organism-based; settings: in vivo
Summary of the method: (§3)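 Tumour and organ radioactive concentrations came from whole-body cryosection counting (40 µm slices, eight per mouse, two mice per time) after tail-vein injection of the [¹²⁵I]-labelled compound (0.1 µmol) into male C57BL6 mice bearing s.c. B16-F0 melanoma. Each value is the ratio of the tumour concentration to the organ concentration.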

[11] = Ratio of drug level in tumor to liver of C57BL/6 mouse bearing mouse B16-F0 cells at 0.74 to 0.92 MBq, iv after 3 hrs; assay type: ADME, organism-based; settings: in vivo; summary of the method: as §3
[12] = Ratio of drug level in tumor to liver of C57BL/6 mouse bearing mouse B16-F0 cells at 0.74 to 0.92 MBq, iv after 6 hrs; assay type: ADME, organism-based; settings: in vivo; summary of the method: as §3
[13] = Ratio of drug level in tumor to lung of C57BL/6 mouse bearing mouse B16-F0 cells at 0.74 to 0.92 MBq, iv after 1 hr; assay type: ADME, organism-based; settings: in vivo; summary of the method: as §3
[14] = Ratio of drug level in tumor to lung of C57BL/6 mouse bearing mouse B16-F0 cells at 0.74 to 0.92 MBq, iv after 3 hrs; assay type: ADME, organism-based; settings: in vivo; summary of the method: as §3
[15] = Biodistribution in intestinal content of C57BL/6 mouse bearing mouse B16-F0 cells at 0.74 to 0.92 MBq, iv after 1 hr; assay type: ADME, organism-based; settings: in vivo; summary of the method: as §1
[16] = Biodistribution in intestinal content of C57BL/6 mouse bearing mouse B16-F0 cells at 0.74 to 0.92 MBq, iv after 3 hrs; assay type: ADME, organism-based; settings: in vivo; summary of the method: as §1
[17] = Biodistribution in intestinal content of C57BL/6 mouse bearing mouse B16-F0 cells at 0.74 to 0.92 MBq, iv after 6 hrs; assay type: ADME, organism-based; settings: in vivo; summary of the method: as §1
[18] = Biodistribution in intestinal content of C57BL/6 mouse bearing mouse B16-F0 cells at 0.74 to 0.92 MBq, iv after 24 hrs; assay type: ADME, organism-based; settings: in vivo; summary of the method: as §1
[19] = Biodistribution in Stomach content of C57BL/6 mouse bearing mouse B16-F0 cells at 0.74 to 0.92 MBq, iv after 1 hr; assay type: ADME, organism-based; settings: in vivo; summary of the method: as §1
[20] = Biodistribution in Stomach content of C57BL/6 mouse bearing mouse B16-F0 cells at 0.74 to 0.92 MBq, iv after 3 hrs; assay type: ADME, organism-based; settings: in vivo; summary of the method: as §1
[21] = Biodistribution in Stomach content of C57BL/6 mouse bearing mouse B16-F0 cells at 0.74 to 0.92 MBq, iv after 6 hrs; assay type: ADME, organism-based; settings: in vivo; summary of the method: as §1
[22] = Biodistribution in Stomach content of C57BL/6 mouse bearing mouse B16-F0 cells at 0.74 to 0.92 MBq, iv after 24 hrs; assay type: ADME, organism-based; settings: in vivo; summary of the method: as §1
Liver [23] = test: Biodistribution in liver of C57BL/6 mouse bearing mouse B16-F0 cells at 0.74 to 0.92 MBq, iv after 1 hr; assay type: ADME, organism-based; settings: in vivo; summary of the method: as §1
Liver [24] = test: Biodistribution in liver of C57BL/6 mouse bearing mouse B16-F0 cells at 0.74 to 0.92 MBq, iv after 3 hrs; assay type: ADME, organism-based; settings: in vivo; summary of the method: as §1
Liver [25] = test: Biodistribution in liver of C57BL/6 mouse bearing mouse B16-F0 cells at 0.74 to 0.92 MBq, iv after 6 hrs; assay type: ADME, organism-based; settings: in vivo; summary of the method: as §1
Muscle tissue = test: Biodistribution in muscle of C57BL/6 mouse bearing mouse B16-F0 cells at 0.74 to 0.92 MBq, iv after 1 hr; assay type: ADME, organism-based; settings: in vivo; summary of the method: as §1
Pancreas = test: Biodistribution in pancreas of C57BL/6 mouse bearing mouse B16-F0 cells at 0.74 to 0.92 MBq, iv after 1 hr; assay type: ADME, organism-based; settings: in vivo; summary of the method: as §1
Lung [26] = test: Biodistribution in lung of C57BL/6 mouse bearing mouse B16-F0 cells at 0.74 to 0.92 MBq, iv after 1 hr; assay type: ADME, organism-based; settings: in vivo; summary of the method: as §1
Lung [27] = test: Biodistribution in lung of C57BL/6 mouse bearing mouse B16-F0 cells at 0.74 to 0.92 MBq, iv after 3 hrs; assay type: ADME, organism-based; settings: in vivo; summary of the method: as §1
Spleen [28] = test: Biodistribution in spleen of C57BL/6 mouse bearing mouse B16-F0 cells at 0.74 to 0.92 MBq, iv after 1 hr; assay type: ADME, organism-based; settings: in vivo; summary of the method: as §2
Spleen [29] = test: Biodistribution in spleen of C57BL/6 mouse bearing mouse B16-F0 cells at 0.74 to 0.92 MBq, iv after 6 hrs; assay type: ADME, organism-based; settings: in vivo; summary of the method: as §2
Kidney [30] = test: Biodistribution in kidney of C57BL/6 mouse bearing mouse B16-F0 cells at 0.74 to 0.92 MBq, iv after 1 hr; assay type: ADME, organism-based; settings: in vivo; summary of the method: as §1
Kidney [31] = test: Biodistribution in kidney of C57BL/6 mouse bearing mouse B16-F0 cells at 0.74 to 0.92 MBq, iv after 3 hrs; assay type: ADME, organism-based; settings: in vivo; summary of the method: as §1
Blood [32] = test: Biodistribution in blood of C57BL/6 mouse bearing mouse B16-F0 cells at 0.74 to 0.92 MBq, iv after 1 hr; assay type: ADME, organism-based; settings: in vivo; summary of the method: as §1
Blood [33] = test: Biodistribution in blood of C57BL/6 mouse bearing mouse B16-F0 cells at 0.74 to 0.92 MBq, iv after 3 hrs; assay type: ADME, organism-based; settings: in vivo; summary of the method: as §1
Thyroid gland [34] = test: Biodistribution in thyroid of C57BL/6 mouse bearing mouse B16-F0 cells at 0.74 to 0.92 MBq, iv after 3 hrs; assay type: ADME, organism-based; settings: in vivo; summary of the method: as §2
Thyroid gland [35] = test: Biodistribution in thyroid of C57BL/6 mouse bearing mouse B16-F0 cells at 0.74 to 0.92 MBq, iv after 6 hrs; assay type: ADME, organism-based; settings: in vivo; summary of the method: as §2
Thyroid gland [36] = test: Biodistribution in thyroid of C57BL/6 mouse bearing mouse B16-F0 cells at 0.74 to 0.92 MBq, iv after 24 hrs; assay type: ADME, organism-based; settings: in vivo; summary of the method: as §2
Thyroid gland [37] = test: Biodistribution in thyroid of C57BL/6 mouse bearing mouse B16-F0 cells at 0.74 to 0.92 MBq, iv after 72 hrs; assay type: ADME, organism-based; settings: in vivo; summary of the method: as §2
[38] = Biodistribution in uvea of C57BL/6 mouse bearing mouse B16-F0 cells at 0.74 to 0.92 MBq, iv after 1 hr; assay type: ADME, organism-based, Uveal tract; settings: in vivo; summary of the method: as §2
[39] = Biodistribution in uvea of C57BL/6 mouse bearing mouse B16-F0 cells at 0.74 to 0.92 MBq, iv after 3 hrs; assay type: ADME, organism-based, Uveal tract; settings: in vivo; summary of the method: as §2
[40] = Biodistribution in uvea of C57BL/6 mouse bearing mouse B16-F0 cells at 0.74 to 0.92 MBq, iv after 6 hrs; assay type: ADME, organism-based, Uveal tract; settings: in vivo; summary of the method: as §2
[41] = Biodistribution in uvea of C57BL/6 mouse bearing mouse B16-F0 cells at 0.74 to 0.92 MBq, iv after 24 hrs; assay type: ADME, organism-based, Uveal tract; settings: in vivo; summary of the method: as §2
[42] = Biodistribution in uvea of C57BL/6 mouse bearing mouse B16-F0 cells at 0.74 to 0.92 MBq, iv after 72 hrs; assay type: ADME, organism-based, Uveal tract; settings: in vivo; summary of the method: as §2

Drug uptake [1]: 160.6 % ID/g
Drug uptake [2]: 38.11 % ID/g
logD [3]: 1.47
Activity [4]: 17.1%
Drug uptake [5]: 14.8 % ID/g
Drug uptake [6]: 16.1 % ID/g
Drug uptake [7]: 9.9 % ID/g
Drug uptake [8]: 7.1 % ID/g
Drug uptake [9]: 4.5 % ID/g
Ratio [10]: 1.13
Ratio [11]: 2.26
Ratio [12]: 2.93
Ratio [13]: 2.86
Ratio [14]: 4.31
Drug uptake [15]: 105.55 % ID/g
Drug uptake [16]: 72.05 % ID/g
Drug uptake [17]: 95.86 % ID/g
Drug uptake [18]: 3.19 % ID/g
Drug uptake [19]: 24.46 % ID/g
Drug uptake [20]: 17.98 % ID/g
Drug uptake [21]: 8.62 % ID/g
Drug uptake [22]: 2.32 % ID/g
Drug uptake (Liver [23]): 13.08 % ID/g
Drug uptake (Liver [24]): 7.15 % ID/g
Drug uptake (Liver [25]): 3.38 % ID/g
Drug uptake (Muscle tissue): 0.55 % ID/g
Drug uptake (Pancreas): 6.17 % ID/g
Drug uptake (Lung [26]): 5.16 % ID/g
Drug uptake (Lung [27]): 3.74 % ID/g
Drug uptake (Spleen [28]): 11.51 % ID/g
Drug uptake (Spleen [29]): 14.97 % ID/g
Drug uptake (Kidney [30]): 6.9 % ID/g
Drug uptake (Kidney [31]): 4.57 % ID/g
Drug uptake (Blood [32]): 3.31 % ID/g
Drug uptake (Blood [33]): 1.33 % ID/g
Drug uptake (Thyroid gland [34]): 63.44 % ID/g
Drug uptake (Thyroid gland [35]): 34.17 % ID/g
Drug uptake (Thyroid gland [36]): 142.88 % ID/g
Drug uptake (Thyroid gland [37]): 174.73 % ID/g
Drug uptake [38]: 12.87 % ID/g
Drug uptake [39]: 24.4 % ID/g
Drug uptake [40]: 10.09 % ID/g
Drug uptake [41]: 10.44 % ID/g
Drug uptake [42]: 7.26 % ID/g
SMILES: CCN(CC)CCNC(=O)c1nc2cc([125I])ccc2[nH]1.Cl.Cl
